In brackets after ≈: the same amount, converted by molar mass.
Experiments:
[1] = Cytotoxicity against human MT4 cells by WST1 assay; format: cell-based; conditions: read-out: TC50 (the source's name)
Summary of the method: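 TC50 defined as 50% toxic concentration. Values are the mean of two experiments, with SD normally under 20%.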

[2] = tested on: Human immunodeficiency virus 1; assay: Antiviral activity against 0.0005 MOI Human immunodeficiency virus 1 NL43 infected in human MT4 cells assessed as protection against virus-induced cytopathicity after 4 days by WST1 assay; format: functional, organism-based; conditions: Human immunodeficiency virus 1, NL43, MT4, 96 h
Summary of the method: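 Antiviral EC50 defined as 50% effective concentration. Values are the mean of two experiments, with SD normally under 20%.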

[3] = Therapeutic index, ratio of TC50 for human MT4 cells to EC50 for Human immunodeficiency virus 1 NL43 infected in human MT4 cells; format: cell-based; conditions: read-out: TI
Summary of the method: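 Index calculated as TC50/EC50. TC50 and EC50 are each the mean of two experiments.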

[4] = Metabolic stability in mouse liver microsomes after 40 mins by LC-MS/MS analysis; format: ADME, Microsome; conditions: read-out: Stability
[5] = Aqueous solubility in phosphate buffer at pH 7.4; format: physicochemical
Summary of the method: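 Aqueous solubility measured in phosphate buffer at pH 7.4 as a preliminary screen. Reported in µM.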

Plasma = assay: Prodrug activation in 80% phosphate buffered human plasma assessed as compound remaining after 40 mins at pH 7.4; format: cell-free; conditions: pH 7.4, 40 min
Summary of the method: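 Incubated in phosphate-buffered 80% human plasma at pH 7.4 and 37 °C. Percent of compound remaining measured at 40 min, along with time-dependent formation of the parent indazole.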

[6] = Chemical stability in phosphate buffer after 40 mins at pH 7.4; format: physicochemical; conditions: pH 7.4, 40 min
Summary of the method: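 Compound incubated in phosphate buffer at pH 7.4 and 37 °C for 40 min. Hydrolysis monitored.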

| SMILES | CC50 [1] | EC50 [2] | selectivity ratio [3] | remaining at 40 min [4] | solubility [5] | Stability (Plasma) | Stability [6] |
| --- | --- | --- | --- | --- | --- | --- | --- |
| Clc1ccccc1-c1cnc(Nc2ccc3[nH]ncc3c2)o1 | > 100 µM | 9 µM | > 11 |  |  |  |  |
| COc1cccc(-c2cnc(Nc3ccc4[nH]ncc4c3)o2)c1 | > 90 µM | 2 µM | > 45 |  |  |  |  |
| COc1ccccc1-c1cnc(Nc2ccc3[nH]ncc3c2)o1 | > 100 µM | 100 µM | > 1 |  |  |  |  |
| Clc1ccc(-c2cnc(Nc3ccc4[nH]ncc4c3)o2)cc1 | > 90 µM | 3 µM | > 30 | 83% | 0.2 µM (≈ 0.0621 µg/mL) |  |  |
| Clc1cccc(-c2cnc(Nc3ccc4[nH]ncc4c3)o2)c1 | > 100 µM | 54 µM | > 1.9 |  |  |  |  |
| c1ccc(-c2cnc(Nc3ccc4[nH]ncc4c3)o2)cc1 | > 90 µM | 2 µM | > 45 | 9% |  |  |  |
| COc1cccc(-c2nc(Nc3ccc4[nH]ncc4c3)c3c(F)cccc3n2)c1 |  | 11 µM | 10 |  |  |  |  |
| O=[N+]([O-])c1ccc(N2CCCC(Nc3ccc4[nH]ncc4c3)C2)c(F)c1 (configuration not stated) |  | 13 µM | 10 |  |  |  |  |
| COc1ccc(-c2cnc(Nc3ccc4[nH]ncc4c3)o2)cc1 | > 100 µM | 100 µM | > 1 |  |  |  |  |
| O=C(NCc1ccc([N+](=O)[O-])cc1F)Nc1ccc2[nH]ncc2c1 |  | 6 µM | 15 |  |  |  |  |
| COc1ccc(-c2cnc(Nc3ccc4[nH]ncc4c3)o2)cc1OC | 21 µM | 0.42 µM | 50 |  |  |  |  |
| O=C(O)c1ccccc1C(=O)OCn1ncc2cc(Nc3ncc(-c4ccc(Cl)cc4)o3)ccc21 |  |  |  |  | 66 µM (≈ 32.3 µg/mL) | Stable |  |
| c1cc2[nH]ncc2cc1Nc1ncc(-c2ccc3c(c2)OCO3)o1 | 83 µM | 2.7 µM | 31 |  |  |  |  |
| O=C(O)CCC(=O)OCn1ncc2cc(Nc3ncc(-c4ccc(Cl)cc4)o3)ccc21 |  |  |  |  | 60 µM (≈ 26.5 µg/mL) | 35% | Stable |
| COc1cc(-c2cnc(Nc3ccc4[nH]ncc4c3)o2)ccc1Cl | 80 µM | 1.5 µM | 53 |  |  |  |  |
| Clc1ccc(-c2cnc(Nc3ccc4[nH]ncc4c3)o2)cc1Cl | > 100 µM | 35 µM | > 2.9 |  |  |  |  |

Reference: ChEMBL document CHEMBL2380204, “Discovery of a new HIV-1 inhibitor scaffold and synthesis of potential prodrugs of indazoles” (Bioorg Med Chem Lett, 2013)
